Measurements published in ChEMBL document CHEMBL1135021, “Biotinylated lithocholic acids for affinity chromatography of mammalian DNA polymerases alpha and beta” (Bioorg Med Chem Lett, 2002).
One block for each compound: values may come before it.

How the values were obtained:
[1] = biological target: T1, DNA polymerase beta (Rattus norvegicus, UniProt P06766); assay: Inhibition constant at a concentration of 10 uM on rat DNA polymerase beta as a function of template primer dose
Method in brief: (§1)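 Kinetic runs used calf thymus pol α or rat pol β (0.05 units each) preincubated with compound at 0 °C for 10 min in Tris–HCl pH 7.5/DTT/glycerol/EDTA buffer. Either poly(dA)/oligo(dT)12–18 (2/1) template-primer or dTTP substrate was varied. Km and Vmax came from double reciprocal plots, Ki from Dixon plots.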

[2] = biological target: T1, DNA polymerase beta; assay: Inhibitory effect on the activity of mammalian DNA polymerase beta was determined by inhibitory dose curves
Method in brief: (§2)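 Calf thymus pol α (immunoaffinity-purified) and rat pol β, 0.05 units each final, with poly(dA)/oligo(dT)12–18 (2/1) and dTTP. Compounds in DMSO, sonicated 30 s, then preincubated with enzyme at 0 °C for 10 min in 50 mM Tris–HCl pH 7.5, 1 mM DTT, 50% glycerol, 0.1 mM EDTA. Mixtures added to standard reactions; activity without compound taken as 100%. IC50 from dose–response curves.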

[3] = biological target: Nucleic Acid; assay: Inhibition constant at a concentration of 5 uM on calf DNA polymerase alpha as a function of template primer dose; assay type: nucleic-acid assay, Bos taurus; method in brief: as §1
[4] = biological target: T1, DNA polymerase beta; assay: Inhibition constant at a concentration of 10 uM on rat DNA polymerase beta as a function of nucleotide substrate concentration; method in brief: as §1
[5] = biological target: Nucleic Acid; assay: Inhibition constant at a concentration of 5 uM on calf DNA polymerase alpha as a function of nucleotide substrate concentration; assay type: nucleic-acid assay, Bos taurus; method in brief: as §1
[6] = biological target: Nucleic Acid; assay: Inhibitory effect on the activity of mammalian DNA polymerase alpha was determined by inhibitory dose curves; assay type: nucleic-acid assay, Bos taurus; method in brief: as §2
[7] = biological target: Nucleic Acid; assay: Inhibition constant at a concentration of 25 uM on calf DNA polymerase alpha as a function of template primer dose; assay type: nucleic-acid assay, Bos taurus
Method in brief: (§3)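 Calf thymus DNA pol α (immunoaffinity-purified), 0.05 units. Compound in DMSO, sonicated 30 s, preincubated with enzyme in 50 mM Tris–HCl pH 7.5, 1 mM DTT, 50% glycerol, 0.1 mM EDTA at 0 °C for 10 min. Activity measured varying poly(dA)/oligo(dT)12-18 (2/1) template-primer or dTTP nucleotide substrate. Km and Vmax were taken from double reciprocal plots and Ki from Dixon plots.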

[8] = biological target: T1, DNA polymerase beta; assay: Inhibitory effect on the activity of rat DNA polymerase beta was determined by inhibitory dose curves
Method in brief: (§4)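 Rat DNA pol β, 0.05 units, with poly(dA)/oligo(dT)12-18 template-primer and dTTP substrate. Compounds in DMSO at various concentrations, sonicated 30 s, then preincubated with enzyme in 50 mM Tris–HCl pH 7.5, 1 mM DTT, 50% glycerol, 0.1 mM EDTA at 0 °C for 10 min before addition to the reaction mix. Activity without compound was set as 100%, and IC50 was read from dose–response curves.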

[9] = biological target: T1, DNA polymerase beta; assay: Inhibition constant at a concentration of 5 uM on rat DNA polymerase beta as a function of nucleotide substrate concentration
Method in brief: (§5)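 Rat DNA pol β (0.05 units final) with poly(dA)/oligo(dT)12-18 (2/1) as template-primer and dTTP as nucleotide substrate. Inhibitor was dissolved in DMSO, sonicated 30 s, then preincubated with enzyme at 0 °C for 10 min in 50 mM Tris-HCl pH 7.5, 1 mM DTT, 50% glycerol and 0.1 mM EDTA. The mix was added to standard reactions with template-primer or dTTP varied. Ki came from double-reciprocal and Dixon plots.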

[10] = biological target: Nucleic Acid; assay: Inhibition constant at a concentration of 25 uM on calf DNA polymerase alpha as a function of nucleotide substrate concentration; assay type: nucleic-acid assay, Bos taurus; method in brief: as §3
[11] = tested on: Nucleic Acid; assay: Inhibitory effect on the activity of calf thymus DNA polymerase alpha was determined by inhibitory dose curves; assay type: nucleic-acid assay, Bos taurus
Method in brief: as §4, with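 “Calf thymus” for “Rat”, “α (immunoaffinity-purified),” for “β,”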

[12] = biological target: T1, DNA polymerase beta; assay: Inhibition constant at a concentration of 5 uM on rat DNA polymerase beta as a function of template primer dose; method in brief: as §5

SMILES: C[C@H](CCC(=O)O)[C@H]1CC[C@H]2[C@@H]3CCC4C[C@@H](OC(=O)CCNC(=O)CCCCCNC(=O)CCCCCNC(=O)CCCCC5SCC6NC(=O)NC65)CC[C@]4(C)[C@H]3CC[C@]12C (stereo partly specified)
Ki [1]: 12.8 µM
IC50 [2]: 32 µM
Ki [3]: 7.7 µM
Ki [4]: 20.1 µM
Ki [5]: 5.5 µM
IC50 [6]: 10 µM

SMILES: C[C@H](CCC(=O)O)[C@H]1CC[C@H]2[C@@H]3CCC4C[C@@H](O)CC[C@]4(C)[C@H]3CC[C@]12C (stereo partly specified)
Ki [7]: 15.3 µM
IC50 [8]: 11 µM
Ki [9]: 6.6 µM
Ki [10]: 22.5 µM
IC50 [11]: 40 µM
Ki [12]: 4.7 µM

IC50 [8]: 31 µM
IC50 [11]: 29 µM
SMILES: C[C@H](CCC(=O)O)[C@H]1CC[C@H]2[C@@H]3CCC4C[C@@H](OC(=O)CCNC(=O)CCCCC5SCC6NC(=O)NC65)CC[C@]4(C)[C@H]3CC[C@]12C (stereo partly specified)

IC50 [8]: 46 µM
IC50 [11]: 42 µM
SMILES: C[C@H](CCC(=O)O)[C@H]1CC[C@H]2[C@@H]3CCC4C[C@@H](OC(=O)CCNC(=O)CCCCCNC(=O)CCCCC5SCC6NC(=O)NC65)CC[C@]4(C)[C@H]3CC[C@]12C (stereo partly specified)
